One data set has as its system HL-60. Briefly: Cytotoxicity against human HL60 cells after 72 hrs by MTT assay. Format: functional, cell-based. As to conditions: HL-60, 72 h. An outline of the steps: (§1)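 Cells were exposed continuously to drug for 72 h, with dilutions made in RPMI 1640 + 10% FBS and final solvent below 0.625%. Relative growth was read by MTT, and IC50 was reported in μM.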
A general note: Formazan colour is commonly taken as a measure of viable cells.

Data set [1] in a line: Cytotoxicity against human BRO cells after 72 hrs by MTT assay. It counts as functional, cell-based. The procedure, abridged:
as §1

The subject of another data set is MCF7. As to the kind of experiment: Cytotoxicity against human MCF7 cells after 72 hrs by MTT assay. Format: functional, cell-based. An outline of the steps:
as §1

Data set [2] has as its system SK-OV-3. As to the kind of experiment: Cytotoxicity against human SKOV3 cells after 72 hrs by MTT assay. Format: functional, cell-based. The procedure, abridged:
as §1

The next data set relates to PC-3. Briefly: Cytotoxicity against human PC3 cells after 72 hrs by MTT assay. Format: functional, cell-based. The procedure, abridged:
as §1

In the next data set the test system is HT-29. Briefly: Cytotoxicity against human HT-29 cells after 72 hrs by MTT assay. Format: functional, cell-based. An outline of the steps: as §1
For a further data set, the system named is P388. As to the kind of experiment: Cytotoxicity against mouse P388 cells after 72 hrs by MTT assay. Format: functional, cell-based. An outline of the steps:
as §1

The subject of another data set is Mus musculus. Briefly: Toxicity in mouse assessed as weight loss at 40 mg/kg, ip. The arrangement: dose 40 mg/kg, route intraperitoneal. Format: organism-based. Particulars: in vivo.
The test system of data set [3] is SK-OV-3. Briefly: Antitumor activity against human SKOV3 xenografted in mouse assessed as reduction in tumor volume at 40 mg/kg, ip for 5 days. It counts as functional. Set-up: scale not given: the % may be the effect or the level left. Particulars: route intraperitoneal. An outline of the steps:
(§2)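 Female nu/nu mice, 6-10 weeks old. SKOV-3 cells were harvested at 80% confluence with viability >90% by trypan blue, washed, resuspended in PBS and given i.p. at 0.65 × 10^6 per mouse. Mice were sacrificed at 7 weeks and tumors counted and total volume measured per mouse.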
On the technique in general: A xenograft is tissue or cells of one species grown in another, often human tumour cells in immunodeficient mice.

In data set [4] the test system is SK-OV-3. As to the kind of experiment: Antitumor activity against human SKOV3 xenografted in mouse assessed as reduction in tumor number at 40 mg/kg, ip for 5 days. Particulars: route intraperitoneal. Format: functional. The arrangement: scale not given: the % may be the effect or the level left. An outline of the steps: as §2

Broadly, the IC50 is the concentration needed to halve the response being measured.

Bounds are passed on as bounds.

In the case of `O=C(CCC(=O)N1CCCCC1)Nc1cc2c3ccccc3ccc2c2ccccc12`, the IC50 in the data set with HL-60 was 18.8 µM; in data set [1] (Homo sapiens, BRO, 72 h) it was above 100 µM; with MCF7 (Homo sapiens, MCF7, 72 h), 24.5 µM; in the data set with SK-OV-3 [2] (Homo sapiens, SK-OV-3, 72 h), 21 µM; with PC-3 (Homo sapiens, PC-3, 72 h), 50.4 µM; in the data set on HT-29 (Homo sapiens, HT-29, 72 h) it was 33.3 µM.

As for `O=C(CCC(=O)N1CCCCC1)Nc1cc2c3ccccc3c(NC(=O)CCC(=O)N3CCCCC3)cc2c2ccccc12`, the IC50 was found to be 25 µM with HL-60; 44.3 µM in data set [1] (Homo sapiens, BRO, 72 h); 21 µM with MCF7 (Homo sapiens, MCF7, 72 h); 37.8 µM in the data set with P388 (Mus musculus, P388, 72 h); 22 µM in the data set on SK-OV-3 [2] (Homo sapiens, SK-OV-3, 72 h); 24.4 µM in the data set on PC-3 (Homo sapiens, PC-3, 72 h). The molecule further returned an IC50 in the data set on HT-29 (Homo sapiens, HT-29, 72 h) of 41.1 µM.

As to `CN1CCN(C(=O)CCC(=O)Nc2cc3c4ccccc4c(NC(=O)CCC(=O)N4CCN(C)CC4)cc3c3ccccc23)CC1`, the IC50 was determined as 42.1 µM in the data set with HL-60; 57.3 µM in [1] (Homo sapiens, BRO, 72 h); 75 µM with MCF7 (Homo sapiens, MCF7, 72 h); 98 µM in the data set on P388 (Mus musculus, P388, 72 h); 72.2 µM in the data set on SK-OV-3 [2] (Homo sapiens, SK-OV-3, 72 h); 15.5 µM in the data set with PC-3 (Homo sapiens, PC-3, 72 h). Further, in the data set with HT-29 (Homo sapiens, HT-29, 72 h), the midpoint of inhibition, the IC50, lay at 66.6 µM.

Regarding `CN1CCN(CCCCNc2cc3c4ccccc4c(NCCCCN4CCN(C)CC4)cc3c3ccccc23)CC1`, the 50% inhibitory concentration (IC50) with HL-60 worked out at 0.9 µM; in data set [1] (bro), 3.8 µM; in the data set on MCF7 (Homo sapiens, MCF7, 72 h), 1.7 µM; in the data set with P388 (p388), 1.7 µM; in the data set on SK-OV-3 [2] (Homo sapiens, SK-OV-3, 72 h), 0.9 µM; in the data set on PC-3 (Homo sapiens, PC-3, 72 h), 1.2 µM. The molecule also displayed an IC50 in the data set with HT-29 (Homo sapiens, HT-29, 72 h) of 2.1 µM.

Turning to `CN1CCN(CCCCNc2cc3c4ccccc4c(NCCCCN4CCN(C)CC4)cc3c3ccccc23)CC1.Cl`, the IC50 in data set [1] (bro) was 0.6 µM; with MCF7 (mcf7), 1.2 µM; in the data set with P388 (p388), 0.8 µM; with SK-OV-3 [2] (sk-ov-3), 1 µM; in the data set on PC-3 (pc-3), 2.1 µM; in the data set with HT-29 (ht-29), 1.6 µM. The Activity with Mus musculus was found to be 5%; with SK-OV-3 [3], 47%; in the data set on SK-OV-3 [4] it was 35%.

Take `c1ccc2c(c1)ccc1c3ccccc3c(NCCCCN3CCCCC3)cc21`: the IC50 stood at 1.1 µM in the data set with HL-60; 3.4 µM in [1] (Homo sapiens, BRO, 72 h); 2.3 µM with MCF7 (Homo sapiens, MCF7, 72 h); 2.2 µM with P388 (Mus musculus, P388, 72 h); 4.4 µM in the data set with SK-OV-3 [2] (Homo sapiens, SK-OV-3, 72 h); 3.7 µM with PC-3 (Homo sapiens, PC-3, 72 h). This molecule returned an IC50 in the data set with HT-29 (Homo sapiens, HT-29, 72 h) of 2.4 µM.

For the molecule `CN1CCN(CCCCNc2cc3c4ccccc4ccc3c3ccccc23)CC1`, the IC50 in the data set on HL-60 amounted to 5.3 µM; in data set [1] (Homo sapiens, BRO, 72 h), 13.9 µM; in the data set with MCF7 (Homo sapiens, MCF7, 72 h), 6.4 µM; in the data set on P388 (Mus musculus, P388, 72 h), 19.5 µM; with SK-OV-3 [2] (Homo sapiens, SK-OV-3, 72 h) it was 8.4 µM; with PC-3 (Homo sapiens, PC-3, 72 h), 10 µM. The molecule also registered an IC50 with HT-29 (Homo sapiens, HT-29, 72 h) of 14.3 µM.

In the case of `c1ccc2c(c1)c(NCCCCN1CCCCC1)cc1c3ccccc3c(NCCCCN3CCCCC3)cc21`, the IC50 in the data set with HL-60 came out at 0.8 µM; in [1] (Homo sapiens, BRO, 72 h), 1.7 µM; with MCF7 (Homo sapiens, MCF7, 72 h), 1.4 µM; with P388 (Mus musculus, P388, 72 h) it was 2 µM; in the data set with SK-OV-3 [2] (Homo sapiens, SK-OV-3, 72 h), 1.9 µM; in the data set on PC-3 (Homo sapiens, PC-3, 72 h) it was 0.8 µM. In the data set on HT-29 (Homo sapiens, HT-29, 72 h), this molecule displayed an IC50 of 1.2 µM.

Turning to `CN1CCN(C(=O)CCC(=O)Nc2cc3c4ccccc4ccc3c3ccccc23)CC1`, the IC50 with HL-60 was found to be 9.5 µM; in data set [1] (Homo sapiens, BRO, 72 h), 41.6 µM; in the data set with MCF7 (Homo sapiens, MCF7, 72 h), 7.1 µM; in the data set with P388 (Mus musculus, P388, 72 h), 6 µM; in the data set on SK-OV-3 [2] (Homo sapiens, SK-OV-3, 72 h), 11.1 µM; in the data set on PC-3 (Homo sapiens, PC-3, 72 h) it was 18.4 µM. In the data set with HT-29 (Homo sapiens, HT-29, 72 h), this molecule showed an IC50 of 9.3 µM.

The values are drawn from ChEMBL document CHEMBL1250496, “Novel 6,12-disubstituted chrysene as potent anticancer agent: synthesis, in vitro and in vivo study” (Eur J Med Chem, 2010).
